The values that follow come from ChEMBL document CHEMBL2034867, “S-Farnesyl-Thiopropionic Acid (FTPA) Triazoles as Potent Inhibitors of Isoprenylcysteine Carboxyl Methyltransferase” (ACS Med Chem Lett, 2012).

In assay [1] the target is T1, Protein-S-isoprenylcysteine O-methyltransferase (Homo sapiens, UniProt O60725). Description: Specific activity at ICMT at 10 uM relative to AFC. In short, it runs like this: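 Single-point vapor diffusion assay at 10 μM inhibitor. Icmt specific activity is expressed as percent of the no-inhibitor AFC control.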
Assay [2] concerns the target T1, Protein-S-isoprenylcysteine O-methyltransferase. The experiment in a line: Inhibition of ICMT in cell free system.
In assay [3] the test system is MEF. The experiment in a line: Cytotoxicity against icmt-positive MEF cells after 5 days by MTT assay. The format is functional, cell-based. To be noted: Mus musculus, 120 h. A digest of the protocol:
(§1)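 MEFs from Icmt+/+ or Icmt–/– animals were seeded at 1000 cells/well in DMEM with 10% FBS for 24 h. Medium was then changed to DMEM with 5% FBS containing compound at various concentrations, or 0.1% DMSO. After 5 days, MTT (5 mg/mL) was added for 4 h at 37 °C. Medium was removed, formazan dissolved in DMSO, and absorbance read at 590 nm.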

Assay [4] relates to MEF. The experiment in a line: Cytotoxicity against icmt-double mutant MEF cells after 5 days by MTT assay. The following applies: Mus musculus, 120 h. The format is cell-based. A digest of the protocol:
as §1

Assay [5] addresses T1, Protein-S-isoprenylcysteine O-methyltransferase. Description: Inhibition of Icmt-mediated GFP-K-Ras membrane localization in human Jurkat T cells at 10 uM after 24 hrs by fluorescent microscopic analysis. The format is cell-based. A digest of the protocol: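 Jurkat T cells (E6.1) were transfected with GFP-K-Ras and treated for 24 h with compound, vehicle, or 25 μM simvastatin. Cells were placed on poly-L-lysine-coated coverslips (100 μg/mL) and fixed in 3.7% formaldehyde for 10 min. GFP localization was scored by fluorescence microscopy in random fields of 100 cells as normal membrane, partial mislocalization or complete mislocalization.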

A short description of assay [6]: Cytotoxicity against human PA-TU-8902 cells after 5 days by MTT assay. It is filed as functional, cell-based. To be noted: PaTu 8902, 120 h.

Activity calls are given as the source filed them. The rule behind the calls is not given here. A value given as a limit tells only on which side of the number the result lay.

T1 sequence (O60725 whole entry, the tested form may be a part): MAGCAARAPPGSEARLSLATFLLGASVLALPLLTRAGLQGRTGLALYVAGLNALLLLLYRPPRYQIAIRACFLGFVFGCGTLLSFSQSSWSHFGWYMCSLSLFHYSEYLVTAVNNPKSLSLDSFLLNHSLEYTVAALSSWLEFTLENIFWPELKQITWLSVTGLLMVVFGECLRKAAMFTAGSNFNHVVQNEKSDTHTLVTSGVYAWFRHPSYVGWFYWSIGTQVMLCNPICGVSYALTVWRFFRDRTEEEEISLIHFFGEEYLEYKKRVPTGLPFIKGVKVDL

As to `CCCCCCCCCCc1cn(CC/C(C)=C/CSCCC(=O)OC)nn1`, the Activity in assay [1] came out at 67%.
The same measure, in the same setting: for `CCCCCc1cn(CC/C(C)=C/CSCCC(=O)OC)nn1` the value was 76%.
Compound `C/C(=C\CSCCC(=O)O)CCn1cc(CCOC2CCCCO2)nn1` (centres undefined) came in with an Activity in assay [1] of 90%. The compound also yielded an IC50 in assay [2] of more than 100 µM.
On to `C/C(=C\CSCCC(=O)O)CCn1cc(CCc2ccc(-c3ccc(F)cc3)cc2)nn1`, for which the Activity in assay [1] is 42%.
The same measure, in the same setting: then `COc1ccc(-c2cn(CC/C(C)=C/CSCCC(=O)O)nn2)cc1`, with 87%; and `C/C(=C\CSCCC(=O)O)CCn1cc(COc2ccccc2)nn1`, with 89%.
As for `COC(=O)CCSC/C=C(\C)CCn1cc(-c2cccc3ccccc23)nn1`, the Activity in assay [1] is 82%. Moreover, the values for the IC50 in the assay with MEF [3] and with MEF [4] were 96 µM and more than 100 µM, respectively.
Take `COC(=O)CCSC/C=C(\C)CCn1cc(CC/C=C(\C)CCC=C(C)C)nn1`: in assay [1], the Activity was found to be 59%.
In assay [1], `C/C(=C\CSCCC(=O)O)CCn1cc(CCc2cccc(-c3ccccc3)c2)nn1` showed an Activity of 74%.
As for `C/C(=C\CSCCC(=O)O)CCn1cc(CCc2ccccc2)nn1`, the Activity in assay [1] is 75%.
Compound `COC(=O)CCSC/C=C(\C)CCn1cc(CCc2ccc(-c3cccs3)cc2)nn1` returned an Activity in assay [1] of 57%.
Consider `CC(C)=CCC/C(C)=C/CC/C(C)=C/Cc1cn(CCCC(=O)O)nn1`, for which the Activity in assay [1] amounted to 83%.
Still for that read-out and setting: then `COC(=O)CCSC/C=C(\C)CCn1cc(CCc2ccc(-c3ccc(F)cc3)cc2)nn1`, with 28%.
In assay [2], `CC(C)=CC/C(=C\CSC[C@H](NC(=O)c1ccccc1Oc1ccccc1)C(=O)O)CCc1ccc(-c2ccccc2)cc1` gave an IC50 of 2.5 µM.
In assay [1], `COC(=O)CCSC/C=C(\C)CCn1cc(-c2ccccc2)nn1` came in with an Activity of 89%.
For `COC(=O)CCSC/C=C(\C)CCn1cc(CCc2cccc(-c3ccccc3)c2)nn1`, the Activity in assay [1] is 65%. Also, the 50% inhibitory concentration (IC50) is 55 µM with MEF [3], 29 µM in assay [2] and more than 100 µM with MEF [4].
The compound `COC(=O)CCSC/C=C(\C)CCn1cc(-c2ccsc2)nn1` showed an Activity in assay [1] of 82%.
On the same count and under the same terms, for `COC(=O)CCSC/C=C(\C)CCn1cc(CCOC2CCCCO2)nn1` (centres undefined) the value was 80%; for `COC(=O)CCSC/C=C(\C)CCn1cc(Cc2ccccc2)nn1`, 80%.
The compound `C/C(=C\CSCCC(=O)O)CCn1cc(CCc2ccc(-c3cccc(C#N)c3)cc2)nn1` showed an Activity in assay [1] of 74%.
On the same count and under the same terms, then `COC(=O)CCSC/C=C(\C)CCn1cc(COc2ccc(-c3ccccc3)cc2)nn1`, with 67%.
The compound `C/C(=C\CSCCC(=O)O)CCn1cc(CCC(C)C)nn1` registered an Activity in assay [1] of 72%.
Take `CCCCCc1cn(CC/C(C)=C/CSCCC(=O)O)nn1`: the Activity in assay [1] is 77%.
Consider `C/C(=C\CSCCC(=O)O)CCn1cc(CCc2ccc(-c3ccccc3)cc2)nn1`, for which the Activity in assay [1] stood at 43%.
For `C/C(=C\CSCCC(=O)O)CCn1cc(COc2ccc(-c3ccccc3)cc2)nn1`, the Activity in assay [1] amounted to 75%.
`CC(C)=CCC/C(C)=C/CCc1cn(CCC(=O)O)nn1` showed an Activity in assay [1] of 75%.
On the same count and under the same terms, then `CC(C)=CCC/C(C)=C/CC/C(C)=C/Cc1cn(CC(=O)O)nn1`, with 65%.
Take `COC(=O)CCSC/C=C(\C)CCn1cc(CCc2ccccc2)nn1`: the Activity in assay [1] is 69%. This compound also came in with an IC50 in assay [2] of 41 µM.
With `CC(C)=CCC/C(C)=C/CCc1cn(CCCC(=O)O)nn1`, the Activity in assay [1] was 90%.
On the same count and under the same terms, then `COC(=O)CCSC/C=C(\C)CCn1cc(CCC(C)C)nn1`, with 77%.
For `COC(=O)CCSC/C=C(\C)CCn1cc(-c2ccc(C(C)(C)C)cc2)nn1`, the Activity in assay [1] worked out at 84%.
Turning to `CC(C)=CCC/C(C)=C/CC/C(C)=C/CSc1ccccc1C(=O)O` [SALIRASIB], the concentration for half-maximal inhibition (IC50) in assay [2] was 25.5 µM.
Turning to `COC(=O)CCSC/C=C(\C)CCn1cc(COc2ccccc2)nn1`, in assay [1], the Activity came out at 89%.
Still for that read-out and setting: for `C/C(=C\CSCCC(=O)O)CCn1cc(-c2ccsc2)nn1` the value was 80%.
Still for that read-out and setting: then `C/C(=C\CSCCC(=O)O)CCn1cc(-c2ccc(C(C)(C)C)cc2)nn1`, with 88%; and `C/C(=C\CSCCC(=O)O)CCn1cc(-c2ccccc2)nn1`, with 88%.
On the same count and under the same terms, then `C/C(=C\CSCCC(=O)O)CCn1cc(CCc2ccc(-c3cccs3)cc2)nn1`, with 63%; and `CC(C)=CCC/C(C)=C/CC/C(C)=C/Cc1cn(CCCCC(=O)O)nn1`, with 73%.
In assay [1], `COC(=O)CCSC/C=C(\C)CCn1cc(CCc2ccc(-c3cccc(C#N)c3)cc2)nn1` gave an Activity of 30%.
Still for that read-out and setting: then `C/C(=C\CSCCC(=O)O)CCn1cc(-c2cccc3ccccc23)nn1`, with 77%; and `COC(=O)CCSC/C=C(\C)CCn1cc(-c2ccc(OC)cc2)nn1`, with 91%; and `CC(C)=CCC/C(C)=C/CC/C(C)=C/Cc1cn(CCC(=O)O)nn1`, with 53%.
Same read-out and setting: for `CC(C)=CCC/C(C)=C/CC/C(C)=C/CCc1cn(CCC(=O)O)nn1` the value was 69%; for `COC(=O)CCSC/C=C(\C)CCn1cc(CCc2ccccc2-c2ccccc2)nn1`, 74%.
On to `COC(=O)CCSC/C=C(\C)CCn1cc(CCc2ccc(-c3ccccc3)cc2)nn1`, for which the Activity in assay [1] stood at 14%. Further, the 50% inhibitory concentration (IC50) in the assay with MEF [3] was 33 µM; in assay [2] it was 0.8 µM; with MEF [4], more than 100 µM; in assay [6] it was 8 µM. Besides, in assay [5], the inhibition entry is “Active”.
As for `C/C(=C\CSCCC(=O)O)CCn1cc(Cc2ccccc2)nn1`, in assay [1], the Activity is 82%.
On the same count and under the same terms, for `COC(=O)CCSC/C=C(\C)CCn1cc(CCc2ccc(-c3ccc(-c4ccccc4)cc3)cc2)nn1` the value was 79%.
